{"source": "paper PMC3822768", "about": "(Bioorganic & medicinal chemistry, 2013)", "format_in_all_cases": "cell-based, Human", "key": {"H460 cells [1]": {"test_system": "H460 cells", "test": "Cell cycle analysis by propidium iodide staining and flow cytometry, H460", "conditions": "H460, 1.0, 2.5, 5.0 µM, 24 h", "outline": "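After 24 h exposure to test compound at 1.0, 2.5 or 5.0 µM, H460 cells were washed in PBS and fixed overnight in 70% ice-cold ethanol at −20 °C. They were then stained in the dark for 30 min with 0.1% Triton X-100, 0.2 mg/mL RNase and 20 µg/mL propidium iodide. DNA content was measured by flow cytometry and histograms were modelled for phase distribution.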"}, "HL-60 cells": {"test_system": "HL-60 cells", "test": "Hoechst 33258 staining", "conditions": "HL-60, 0.25-1.0 µM, 24 h", "outline": "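HL-60 cells seeded at 1×10⁵ per well and incubated 24 h with test compound at 0.25, 0.5 and 1.0 µM. After phase-contrast imaging, nuclei stained with Hoechst 33258 (5 µg/mL, 10 min), washed twice with PBS and fixed in 4% PFA/PBS for 10 min at 25 °C. Apoptotic chromatin condensation or fragmentation assessed; fluorescence at ex 365/em 460 nm.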"}, "H460 cells [2]": {"test_system": "H460 cells", "test": "Hoechst 33258 staining", "conditions": "H460, 1.0-5.0 µM, 24 h", "outline": "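H460 cells plated at 5×10⁴ per well and exposed to test compound at 1.0, 2.5 and 5.0 µM for 24 h. Cells photographed under phase contrast, then stained with 5 µg/mL Hoechst 33258 for 10 min, washed twice in PBS and fixed in 4% PFA/PBS for 10 min at 25 °C. Nuclei scored for chromatin condensation or fragmentation; fluorescence read at ex 365/em 460 nm.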"}, "[3]": {"test_system": "cyclin B1, CDK1, caspase 3 in HL-60 cells", "test": "Western blot of cyclin B1, CDK1 and caspase 3, HL-60", "conditions": "HL-60, 24 h", "outline": "(§1)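 Cells grown in RPMI-1640 with 10% FBS at 37 °C, 5% CO₂, then treated with test compound at graded concentrations for 24 h. Harvested cells lysed on ice for 30 min and spun at 12,000 g for 20 min. Protein quantified by Bradford, denatured in Tris-HCl pH 6.8/DTT/SDS loading buffer, run on 10% SDS-PAGE and transferred to nitrocellulose. Detection by chemiluminescence, with β-actin as loading control.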"}, "[4]": {"test_system": "cyclin B1, CDK1, caspase 3 in H460 cells", "test": "Western blot of cyclin B1, CDK1 and caspase 3, H460", "conditions": "H460, 24 h", "outline": "as §1"}, "cancer cell lines": {"test_system": "cancer cell lines", "test": "MTT growth inhibition assay, summary over the cancer cell line panel", "conditions": "48 h; for cytotoxicity against the cancer cell lines: MTT"}}, "note": "pIC50: −log10 of the molar value."}
{"smiles": "COc1ccc(-c2cc(=O)[nH]c3cc4c(cc23)OCO4)c(OC)c1", "note": "[Compound 12e, 6,7-Methylenedioxy-4-(2,4-dimethoxyphenyl)quinolin-2(1H)-one]", "values": [{"measurement": "percentage of G2/M cells", "setting": "H460 cells [1]", "value": "increased"}, {"measurement": "apoptotic morphology by Hoechst 33258 staining", "setting": "HL-60 cells", "value": "typical apoptotic characteristics"}, {"measurement": "apoptotic morphology by Hoechst 33258 staining", "setting": "H460 cells [2]", "value": "typical apoptotic characteristics"}, {"measurement": "CDK1 protein expression level", "setting": "[3]", "value": "decreased in a concentration-dependent manner"}, {"measurement": "caspase 3 cleavage (17 kDa)", "setting": "[3]", "value": "induced caspase 3 cleavage"}, {"measurement": "cyclin B1 protein expression", "setting": "[3]", "value": "transient increase followed by a decrease"}, {"measurement": "CDK1 protein expression level", "setting": "[4]", "value": "increased in a concentration-dependent manner"}, {"measurement": "caspase 3 cleavage (17 kDa)", "setting": "[4]", "value": "induced caspase 3 cleavage"}]}
{"smiles": "O=c1cc(-c2cccc(F)c2)c2cc3c(cc2[nH]1)OCO3", "note": "[Compound 12m, 4-(3-Fluorophenyl)-6,7-methylenedioxyquinolin-2(1H)-one]", "values": [{"measurement": "cytotoxicity against the cancer cell lines", "setting": "cancer cell lines", "value": "weak cytotoxicity"}]}
{"smiles": "O=c1cc(-c2ccc(F)cc2)c2cc3c(cc2[nH]1)OCO3", "note": "[Compound 12n, 4-(4-Fluorophenyl)-6,7-methylenedioxyquinolin-2(1H)-one]", "values": [{"measurement": "cytotoxicity against the cancer cell lines", "setting": "cancer cell lines", "value": "weak cytotoxicity"}]}
{"smiles": "O=c1cc(-c2ccccc2)c2cc3c(cc2[nH]1)OCO3", "note": "[Compound 12a, 6,7-Methylenedioxy-4-phenylquinolin-2(1H)-one]", "values": [{"measurement": "cytotoxicity against the cancer cell lines", "setting": "cancer cell lines", "value": "poor cytotoxicity"}]}
{"smiles": "COc1cc(-c2cc(=O)[nH]c3cc4c(cc23)OCO4)cc(OC)c1OC", "note": "[Compound 12k, 6,7-Methylenedioxy-4-(3,4,5-trimethoxyphenyl)quinolin-2(1H)-one]", "values": [{"measurement": "pIC50", "setting": "cancer cell lines; Homo sapiens, read-out: IC50 range over cancer cell lines", "value": "5.12 to 6.03"}]}
{"smiles": "O=c1cc(-c2ccccc2F)c2cc3c(cc2[nH]1)OCO3", "note": "[Compound 12l, 4-(2-Fluorophenyl)-6,7-methylenedioxyquinolin-2(1H)-one]", "values": [{"measurement": "cytotoxicity against the cancer cell lines", "setting": "cancer cell lines", "value": "weak cytotoxicity"}]}
